Here are results for 25 compounds from ChEMBL document CHEMBL1138853, “Synthesis and antituberculosis activity of a novel series of optically active 6-nitro-2,3-dihydroimidazo[2,1-b]oxazoles” (2006).

≈ marks a conversion by molar mass, not a printed value.

In test [1] the test system is Mycobacterium tuberculosis. Nature of the test: Antituberculosis activity against Mycobacterium tuberculosis H37Rv. The class given is functional. A digest of the protocol: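 Agar dilution on 7H11 plates with drug-susceptible and drug-resistant M. tuberculosis H37Rv strains grown in Middlebrook 7H9 broth. Frozen stocks (-80 °C) diluted to about 10⁶ CFU/mL and spotted with a multipoint inoculator onto drug-containing plates. Drugs dissolved in DMSO and serially diluted 2-fold in DMSO. Read-out: MIC.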

Test [2] has as its system Mycobacterium tuberculosis. The test is described as follows: Reduction in log CFU of Mycobacterium tuberculosis Kurono infected in mouse lung at 50 mg/kg, po relative to control. The class given is functional. A digest of the protocol: (§1)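 Mice weighing 20-25 g infected intravenously via tail vein with 10⁴ CFU of M. tuberculosis Kurono. Oral dosing once daily at 0.5-50 mg/kg for 10 days (n = 2), starting the day after infection. Sacrificed on day 11; lungs homogenised and dilution-plated on 7H11 agar at 37 °C for 14 days. Mean log CFU reduction calculated against untreated controls.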

Test [3] deals with Mycobacterium tuberculosis. The test is described as follows: Reduction in log CFU of Mycobacterium tuberculosis Kurono infected in mouse lung at 10 mg/kg, po after 10 days. The class given is functional. A digest of the protocol: as §1
Test [4] concerns Mycobacterium tuberculosis. Nature of the test: Decrease in Mycobacterium tuberculosis count in mouse pulmonary. The test is classed as functional, organism-based. The essentials: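 ICR male mice (20-25 g) infected intravenously via tail vein with 10⁴ CFU of M. tuberculosis Kurono. Dosed orally once daily as a 5% gum arabic suspension for 28 days (n = 6), starting the day after infection. Sacrificed on day 29; lung homogenates plated on 7H11 agar at 37 °C for 14 days. Counts compared with untreated controls.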

Test [5] has as its system Mycobacterium tuberculosis. Nature of the test: Reduction in log CFU of Mycobacterium tuberculosis Kurono infected in mouse lung at 0.5 mg/kg, po after 10 days. The class given is functional. The essentials: as §1
Test [6] deals with Mycobacterium tuberculosis. The test is described as follows: Reduction in log CFU of Mycobacterium tuberculosis Kurono infected in mouse lung at 5 mg/kg, po after 10 days. The test is classed as functional. The essentials: as §1

In general, MIC refers to the least concentration at which growth counts as inhibited. A lower MIC goes with a more susceptible organism. Take `O=[N+]([O-])c1cn2c(n1)OC(COCCc1ccccc1)C2` (centres undefined): the MIC in test [1] worked out at 1.56 µg/mL (≈ 5.39 µM).
The compound `C[C@]1(COc2ccc(C(F)(F)F)cc2)Cn2cc([N+](=O)[O-])nc2O1` registered an Activity in test [2] above 4.4. For the same compound, the MIC in test [1] is 0.2 µg/mL (≈ 0.583 µM).
The corresponding values for `Cc1ccc(OC[C@@]2(C)Cn3cc([N+](=O)[O-])nc3O2)cc1` are 2.9 and 0.012 µg/mL (≈ 0.0415 µM).
The corresponding values for `C[C@]1(COc2ccc(N3CCC(Oc4ccc(F)cc4)CC3)cc2)Cn2cc([N+](=O)[O-])nc2O1` are 2.2 and 0.39 µg/mL (≈ 0.832 µM).
The corresponding values for `C[C@]1(COc2ccc(N3CCC(Oc4ccccc4OC(F)(F)F)CC3)cc2)Cn2cc([N+](=O)[O-])nc2O1` are 3 and 0.39 µg/mL (≈ 0.73 µM).
`C[C@]1(COc2ccc(N3CCC(Oc4ccc(C(F)(F)F)cc4)CC3)cc2)Cn2cc([N+](=O)[O-])nc2O1` yielded an Activity in test [2] of 2.2. The compound also came in with an MIC in test [1] of 0.012 µg/mL (≈ 0.0231 µM).
Regarding `Cc1ccc(OC2CCN(c3ccc(OC[C@@]4(C)Cn5cc([N+](=O)[O-])nc5O4)cc3)CC2)cc1`, in test [2], the Activity came to 0.6. This compound gave an MIC in test [1] of 0.78 µg/mL (≈ 1.68 µM).
Take `C[C@]1(COc2ccc(N3CCC(Oc4ccc(OC(F)(F)F)cc4)CC3)cc2)Cn2cc([N+](=O)[O-])nc2O1` [DELAMANID]: the Activity in test [2] is above 3.8; in test [3], above 4.4; in test [4] it was “Dose-dependent effect”; in test [5], 2.5. In test [1], this compound registered an MIC of 0.006 µg/mL (≈ 0.0112 µM).
In test [1], `O=[N+]([O-])c1cn2c(n1)OC(COC/C=C/c1ccccc1)C2` (centres undefined) yielded an MIC of 12.5 µg/mL (≈ 41.5 µM).
On to `C[C@]1(COc2ccc(N3CCC(Oc4ccccc4)CC3)cc2)Cn2cc([N+](=O)[O-])nc2O1`, for which the Activity in test [2] was 2.8. In test [1], the MIC is 0.39 µg/mL (≈ 0.866 µM).
The compound `C[C@]1(COc2ccc(N3CCOCC3)cc2)Cn2cc([N+](=O)[O-])nc2O1` returned an Activity in test [2] of 1.3. Moreover, in test [1], it took 0.78 µg/mL (≈ 2.16 µM) to inhibit growth (MIC).
In test [1], `CO[C@H]1/C=C/O[C@@]2(C)Oc3c(C)c(O)c4c(O)c(c(/C=N/N5CCN(C)CC5)c(O)c4c3C2=O)NC(=O)/C(C)=C\C=C\[C@H](C)[C@H](O)[C@@H](C)[C@@H](O)[C@@H](C)[C@H](OC(C)=O)[C@@H]1C` [RIFAMPIN] had an MIC of 0.1 µg/mL (≈ 0.122 µM). For the same compound, the Activity in test [6] turned out to be 0.5.
Consider `COc1ccc(OC[C@@]2(C)Cn3cc([N+](=O)[O-])nc3O2)cc1`, for which the Activity in test [2] is listed as 0.72. This compound gave an MIC in test [1] of 0.05 µg/mL (≈ 0.164 µM).
In test [2], `C[C@]1(COc2ccccc2)Cn2cc([N+](=O)[O-])nc2O1` displayed an Activity of 2. The same compound had an MIC in test [1] of 0.05 µg/mL (≈ 0.182 µM).
The matching figures for `C[C@]1(COc2ccc(Cl)cc2)Cn2cc([N+](=O)[O-])nc2O1`: above 3.1 and 0.024 µg/mL (≈ 0.0775 µM).
As for `C[C@]1(COc2ccc(N3CC[S+]([O-])CC3)cc2)Cn2cc([N+](=O)[O-])nc2O1`, the MIC in test [1] was 6.25 µg/mL (≈ 15.9 µM).
As for `C[C@]1(COc2ccc(N3CCSCC3)cc2)Cn2cc([N+](=O)[O-])nc2O1`, the Activity in test [2] turned out to be 0. In test [1], the MIC was found to be 0.78 µg/mL (≈ 2.07 µM).
Regarding `C[C@]1(COc2ccc(N3CCC(Oc4cccc(OC(F)(F)F)c4)CC3)cc2)Cn2cc([N+](=O)[O-])nc2O1`, the Activity in test [2] was above 4.4. This compound had an MIC in test [1] of 0.024 µg/mL (≈ 0.0449 µM).
The matching figures for `COc1ccc(OC2CCN(c3ccc(OC[C@@]4(C)Cn5cc([N+](=O)[O-])nc5O4)cc3)CC2)cc1`: 0.1 and 0.39 µg/mL (≈ 0.812 µM).
`C[C@@]1(COc2ccccc2)Cn2cc([N+](=O)[O-])nc2O1`: the MIC in test [1] is 3.13 µg/mL (≈ 11.4 µM).
In test [2], `C[C@]1(COc2ccc(N3CCC(Oc4ccc(Cl)cc4)CC3)cc2)Cn2cc([N+](=O)[O-])nc2O1` gave an Activity of 2.2. The MIC in test [1] is 0.05 µg/mL (≈ 0.103 µM).
Compound `CC1(COc2ccccc2)Cn2cc([N+](=O)[O-])nc2O1` (centres undefined) showed an MIC in test [1] of 0.1 µg/mL (≈ 0.363 µM).
For `C[C@]1(COc2ccc(OC(F)(F)F)cc2)Cn2cc([N+](=O)[O-])nc2O1`, the figures for the Activity in test [2], in test [3] and in test [5] were above 3.6, 3 and 0.4, respectively. Besides, in test [1], inhibition of growth (MIC) required 0.2 µg/mL (≈ 0.557 µM).
Take `C[C@]1(COc2ccc(N3CCCCC3)cc2)Cn2cc([N+](=O)[O-])nc2O1`: the Activity in test [2] is given as 1.9. For the same compound, the MIC in test [1] amounted to 0.78 µg/mL (≈ 2.18 µM).
Compound `O=[N+]([O-])c1cn2c(n1)OC(COCc1ccccc1)C2` (centres undefined) showed an MIC in test [1] of 3.13 µg/mL (≈ 11.4 µM).
